Data set [1] concerns Human immunodeficiency virus 1. As to the kind of experiment: Antiviral activity against HIV1 infected human H9 lymphocytes assessed as suppression of viral replication. It is filed as functional, organism-based. In outline: (§1)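 EC50 is the sample concentration that suppresses HIV replication by 50%. Cytotoxic IC50 is the concentration toxic to 50% of mock-infected cells. Therapeutic index is IC50 divided by EC50.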

Data set [2] in a line: Therapeutic index, ratio of IC50 for human H9 lymphocytes to EC50 for HIV1. The settings on record: HIV-1, read-out: Ratio IC50/EC50. A digest of the protocol: as §1
For data set [3], the system named is PC-3. As to the kind of experiment: Cytotoxicity against human PC-3 cells. It is filed as functional, cell-based.
For data set [4], the system named is A-431. Briefly: Cytotoxicity against human A431 cells. It is filed as functional, cell-based.
A short description of data set [5]: Cytotoxicity against human AR751 cells. It is filed as functional, cell-based.
In data set [6] the test system is HCT-8. As to the kind of experiment: Cytotoxicity against human HCT8 cells. It is filed as functional, cell-based.
Data set [7] relates to LNCaP. Briefly: Cytotoxicity against human LNCAP cells. It is filed as functional, cell-based.
In data set [8] the test system is H9. As to the kind of experiment: Cytotoxicity against mock-infected human H9 lymphocytes. It is filed as cell-based. In outline:
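Mock-infected cells, run alongside the HIV replication suppression assay, were exposed to test sample. IC50 was taken as the concentration toxic to 50% of the mock-infected cells.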

In data set [9] the test system is A549. As to the kind of experiment: Cytotoxicity against human A549 cells. It is filed as functional, cell-based.

The structures appear in SMILES notation. In brackets after ≈: the same amount, converted by molar mass. Activity calls are given as the source filed them. The calls are words filed in the database; no cut-off is given here. A value given as a limit tells only on which side of the number the result lay.

20 compounds from ChEMBL document CHEMBL1158052, “Tripfordines A-C, sesquiterpene pyridine alkaloids from Tripterygium wilfordii, and structure anti-HIV activity relationships of Tripterygium alkaloids” (J Nat Prod, 2006) can be followed below.

In the case of `CC(=O)OC[C@]12[C@H](OC(C)=O)[C@H](OC(C)=O)[C@@H]3[C@@H](OC(=O)c4ccccc4)[C@@]14O[C@@]3(C)COC(=O)c1cccnc1C(C)C(C)C(=O)O[C@@H]([C@H](OC(C)=O)[C@@H]2OC(C)=O)[C@]4(C)O` (some centres undefined), the concentration giving a half-maximal response (EC50) in data set [1] amounted to 0.9 µg/mL (≈ 1.04 µM).

As to `CC(=O)OC[C@]12[C@H](OC(C)=O)[C@H](OC(C)=O)[C@@H]3[C@@H](OC(=O)c4ccccc4)[C@@]14O[C@@]3(C)COC(=O)c1cccnc1C(C)C(C)C(=O)O[C@@H]([C@H](OC(=O)c1cccnc1)[C@@H]2OC(C)=O)[C@]4(C)O` (some centres undefined), the outcome in data set [1] was inactive.

On to `CC(=O)OC[C@]12[C@H](OC(C)=O)[C@H](OC(C)=O)[C@@H]3[C@@H](OC(C)=O)[C@@]14O[C@@]3(C)COC(=O)c1cccnc1CCC(C)C(=O)O[C@@H]([C@H](OC(=O)c1ccccc1)[C@@H]2OC(C)=O)[C@]4(C)O` (some centres undefined), for which the outcome in [1] was inactive.

As to `CC(=O)OC[C@]12[C@H](OC(C)=O)[C@H](OC(C)=O)[C@@H]3[C@@H](OC(C)=O)[C@@]14O[C@@]3(C)COC(=O)c1cccnc1CCC(C)C(=O)O[C@@H]([C@H](OC(=O)c1ccco1)[C@@H]2OC(C)=O)[C@]4(C)O` (some centres undefined), the result in data set [1] was inactive.

Consider `CC(=O)O[C@@H]1[C@@H]2[C@@H](OC(C)=O)[C@@]34O[C@@]2(C)COC(=O)c2cnccc2C(C)C(C)C(=O)O[C@@H]([C@H](OC(C)=O)[C@H](OC(C)=O)[C@@]3(COC(=O)c2ccco2)[C@@H]1OC(C)=O)[C@]4(C)O` (some centres undefined), for which, in data set [1], the outcome was inactive.

As to `CC(=O)OC[C@]12[C@H](OC(C)=O)[C@H](OC(C)=O)[C@@H]3[C@@H](OC(C)=O)[C@@]14O[C@@]3(C)COC(=O)c1cccnc1C(C)C(C)C(=O)O[C@@H]([C@H](OC(C)=O)[C@@H]2OC(C)=O)[C@]4(C)O` (some centres undefined) [EUONYMINE], in data set [1], the concentration for a half-maximal effect (EC50) was determined as 0.2 µg/mL (≈ 0.248 µM).

`CC(=O)OC[C@]12[C@H](OC(C)=O)[C@H](OC(C)=O)[C@@H]3[C@@H](OC(C)=O)[C@@]14O[C@@]3(C)COC(=O)c1cccnc1C(C)C(C)C(=O)O[C@@H]([C@H](OC(=O)c1ccccc1)[C@@H]2OC(C)=O)[C@@]4(C)O` (some centres undefined) [FORRESTINE]: the selectivity ratio in data set [2] is > 208.

With `CC(=O)O[C@@H]1[C@@H]2[C@@H](OC(C)=O)[C@@]34O[C@@]2(C)COC(=O)c2cnccc2C(C)C(C)(O)C(=O)O[C@@H]([C@H](OC(C)=O)[C@H](OC(C)=O)[C@@]3(COC(=O)c2ccco2)[C@@H]1OC(C)=O)[C@]4(C)O` (some centres undefined) [HYPOGLAUNINE A], in [2], the selectivity ratio is > 769.

Consider `CC(=O)OC[C@]12[C@H](OC(C)=O)[C@H](OC(C)=O)[C@@H]3[C@@H](OC(C)=O)[C@@]14O[C@@]3(C)COC(=O)c1cnccc1C(C)C(C)(O)C(=O)O[C@@H]([C@H](OC(=O)c1ccco1)[C@@H]2OC(C)=O)[C@]4(C)O` (some centres undefined) [HYPOGLAUNINE B], for which the EC50 in data set [1] was 0.1 µg/mL (≈ 0.114 µM). Also, in [2], the selectivity ratio was > 1000.

On to `CC(=O)OC[C@]12[C@H](OC(C)=O)[C@H](OC(C)=O)[C@@H]3[C@@H](OC(=O)c4ccco4)[C@@]14O[C@@]3(C)COC(=O)c1cccnc1C(C)C(C)C(=O)O[C@@H]([C@H](OC(C)=O)[C@@H]2OC(C)=O)[C@]4(C)O` (some centres undefined) [HYPONINE A], for which the EC50 in data set [1] worked out at 1 µg/mL (≈ 1.17 µM).

Regarding `CC(=O)O[C@@H]1[C@H](OC(C)=O)[C@@]2(COC(=O)c3ccco3)[C@H](OC(C)=O)C(=O)[C@@H]3[C@@H](OC(C)=O)[C@@]24O[C@@]3(C)COC(=O)c2cccnc2C(C)C(C)C(=O)O[C@@H]1[C@]4(C)O` (some centres undefined) [HYPONINE B], the EC50 in data set [1] was 0.1 µg/mL (≈ 0.123 µM). The selectivity ratio in [2] was > 1000.

As for `CC(=O)OC[C@]12[C@H](OC(C)=O)[C@H](OC(C)=O)[C@@H]3[C@@H](OC(C)=O)[C@@]14O[C@@]3(C)COC(=O)c1cccnc1C(C)C(C)C(=O)O[C@@H]([C@H](OC(=O)c1ccco1)[C@@H]2OC(C)=O)[C@]4(C)O` (some centres undefined) [HYPONINE F], in data set [2], the selectivity ratio was > 2.8.

Take `CC(=O)OC[C@]12[C@H](OC(C)=O)[C@H](OC(C)=O)[C@@H]3[C@@H](O)[C@@]14O[C@@]3(C)COC(=O)c1cccnc1C(C)C(C)C(=O)O[C@@H]([C@H](OC(C)=O)[C@@H]2OC(C)=O)[C@]4(C)O` (some centres undefined) [NEOEUONYMINE]: the EC50 in data set [1] was determined as 0.88 µg/mL (≈ 1.15 µM). In [2], the selectivity ratio is > 113.

Turning to `CC(=O)OC[C@]12[C@H](OC(C)=O)[C@H](OC(C)=O)[C@@H]3[C@@H](OC(C)=O)[C@@]14O[C@@]3(C)COC(=O)c1cccnc1CCC(C)(O)C(=O)O[C@@H]([C@H](O)[C@@H]2OC(C)=O)[C@@]4(C)O` (some centres undefined) [TRIPFORDINE A], the 50% inhibitory concentration (IC50) in data set [3] was > 4 µg/mL; in [4], > 4 µg/mL; in [5] it was > 4 µg/mL; in data set [6], > 4 µg/mL; in data set [7] it was > 4 µg/mL; in [8] it was > 25 µg/mL. Besides, the IC50 in [9] is > 4 µg/mL. The EC50 in data set [1] was determined as 13.4 µg/mL (≈ 17.2 µM). For the same compound, the selectivity ratio in [2] stood at 1.9.

For the compound `CC(=O)OC[C@]12[C@H](OC(C)=O)[C@H](OC(C)=O)[C@@H]3[C@@H](O)[C@@]14O[C@@]3(C)COC(=O)c1cccnc1CCC(C)C(=O)O[C@@H]([C@H](OC(C)=O)[C@@H]2OC(C)=O)[C@@]4(C)O` (some centres undefined) [TRIPFORDINE B], the IC50 in data set [3] is > 4 µg/mL; in [4] it was > 4 µg/mL; in data set [5], > 4 µg/mL; in data set [6], > 4 µg/mL; in data set [7], > 4 µg/mL; in data set [8], > 25 µg/mL. Moreover, the IC50 in [9] is > 4 µg/mL. In [1], the outcome was inactive.

`CC(=O)OC[C@]12[C@H](OC(C)=O)[C@H](OC(C)=O)[C@@H]3[C@@H](O)[C@@]14O[C@@]3(C)COC(=O)c1cnccc1C(C)C(C)C(=O)O[C@@H]([C@H](OC(C)=O)[C@@H]2OC(C)=O)[C@@]4(C)O` (some centres undefined) [TRIPFORDINE C]: the half-maximal inhibitory concentration (IC50) in data set [3] is > 4 µg/mL; in data set [4] it was > 4 µg/mL; in data set [5] it was > 4 µg/mL; in data set [6], > 4 µg/mL; in data set [7] it was > 4 µg/mL; in [8], > 25 µg/mL. Besides, the concentration for half-maximal inhibition (IC50) in data set [9] was > 4 µg/mL. Moreover, the outcome in [1] was inactive.

Regarding `COC(=O)C[C@@H]1C(=O)CCC(C)C(=O)O[C@@H]2[C@@H]3[C@@H](OC(C)=O)[C@@]45O[C@@]3(C)COC(=O)c3cccnc3C(C)C(C)C(=O)O[C@@H]([C@H](OC(C)=O)[C@H](OC(C)=O)[C@@]4(COC1=O)[C@@H]2OC(C)=O)[C@]5(C)O` (some centres undefined) [TRIPTONINE A], the EC50 in data set [1] is 2.5 µg/mL (≈ 2.64 µM). Moreover, the selectivity ratio in data set [2] was > 39.4.

For `COC(=O)C[C@@H]1C(=O)CC[C@H](C)C(=O)O[C@@H]2[C@@H]3[C@@H](OC(C)=O)[C@@]45O[C@@]3(C)COC(=O)c3cnccc3[C@@H](C)[C@@H](O)C(=O)O[C@@H]([C@H](OC(C)=O)[C@H](OC(C)=O)[C@@]4(COC1=O)[C@@H]2OC(C)=O)[C@]5(C)O` [TRIPTONINE B], the EC50 in [1] is < 0.1 µg/mL. The selectivity ratio in data set [2] was > 1000.

With `CC(=O)OC[C@]12[C@H](OC(C)=O)[C@H](OC(C)=O)[C@@H]3[C@@H](OC(C)=O)[C@@]14O[C@@]3(C)COC(=O)c1cccnc1CCC(C)(O)C(=O)O[C@@H]([C@H](OC(=O)c1ccccc1)[C@@H]2OC(C)=O)[C@]4(C)O` (some centres undefined) [WILFORDINE], the concentration for a half-maximal effect (EC50) in data set [1] was < 0.1 µg/mL. Moreover, the selectivity ratio in data set [2] was > 200.

For the compound `CC(=O)OC[C@]12[C@H](OC(C)=O)[C@H](OC(C)=O)[C@@H]3[C@@H](OC(C)=O)[C@@]14O[C@@]3(C)COC(=O)c1cccnc1CCC(C)(O)C(=O)O[C@@H]([C@H](OC(=O)c1ccco1)[C@@H]2OC(C)=O)[C@]4(C)O` (some centres undefined) [WILFORTRINE], the EC50 in data set [1] is < 0.1 µg/mL. For the same compound, the selectivity ratio in [2] was > 1000.
